# Published values pooled from the literature.
# Each line is one published result; the experiments were not run side by side.
# Target: Inhibitor of nuclear factor kappa-B kinase subunit epsilon (IKBKE, Homo sapiens, UniProt Q14164)
# Read-out: enzyme activity
# One construct used (Q14164 1-716): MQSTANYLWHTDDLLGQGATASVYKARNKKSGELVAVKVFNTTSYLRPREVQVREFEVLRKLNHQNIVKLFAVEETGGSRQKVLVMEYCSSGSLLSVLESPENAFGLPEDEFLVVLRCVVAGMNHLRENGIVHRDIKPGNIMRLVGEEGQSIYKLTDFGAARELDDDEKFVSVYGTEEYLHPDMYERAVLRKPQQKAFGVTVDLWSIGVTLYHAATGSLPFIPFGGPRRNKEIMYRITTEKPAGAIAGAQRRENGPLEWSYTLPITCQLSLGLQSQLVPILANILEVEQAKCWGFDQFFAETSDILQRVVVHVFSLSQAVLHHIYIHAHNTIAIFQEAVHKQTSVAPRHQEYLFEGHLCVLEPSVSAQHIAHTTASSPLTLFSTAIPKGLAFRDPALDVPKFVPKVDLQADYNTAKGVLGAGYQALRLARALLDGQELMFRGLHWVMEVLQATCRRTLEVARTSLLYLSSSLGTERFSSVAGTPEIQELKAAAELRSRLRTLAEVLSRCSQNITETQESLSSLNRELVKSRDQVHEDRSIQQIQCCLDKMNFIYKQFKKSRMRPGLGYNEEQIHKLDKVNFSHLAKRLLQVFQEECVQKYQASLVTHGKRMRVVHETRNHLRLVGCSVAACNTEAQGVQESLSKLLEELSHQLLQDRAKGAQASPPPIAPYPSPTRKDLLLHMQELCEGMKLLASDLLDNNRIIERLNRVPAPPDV
SMILES,action,method,tested at,remaining activity
Cc1cnc(NC2CCOCC2)nc1-n1cnc(C(=O)NC(CN)c2cc(F)cc(Cl)c2)c1 (stereo not drawn),inhibitor,radiometric,1 µM,64%
O=C(NCCCNc1nc(Nc2cccc(NC(=O)N3CCCC3)c2)ncc1C1CC1)C1CCC1,inhibitor,radiometric,1 µM,3%
Nc1ncnc2occ(-c3ccc(NC(=O)Nc4cc(C(F)(F)F)ccc4F)cc3)c12,inhibitor,,20 µM,12%
Cc1sc(C(=O)NC2COC2)cc1-n1cc(NC(=O)Nc2c(F)cccc2Cl)cn1,inhibitor,,10 µM,116%
Brc1cnc(Nc2cccc(CN3CCOCC3)c2)nc1NCCc1c[nH]cn1,inhibitor,radiometric,1 µM,36%
Cc1ccc(C(=O)Nc2ccc(CN3CCN(C)CC3)c(C(F)(F)F)c2)cc1C#Cc1cnc2cccnn12,inhibitor,,23.5 nM,99%
NS(=O)(=O)c1ccc(CNc2nc(Nc3cccc(CN4CCOCC4)c3)ncc2Br)cc1,inhibitor,radiometric,1 µM,32%
COc1cc(Nc2cnc(C#N)c(O[C@H](C)CN(C)C)n2)ncc1-c1cnn(C)c1,inhibitor,radiometric,10 µM,84%
O=c1cc(-c2cccc3c2Sc2ccccc2S3)oc(N2CCOCC2)c1,inhibitor,,0.5 µM,96.5%
NS(=O)(=O)c1ccc(CNc2ccnc(Nc3cccc(CN4CCOCC4)c3)n2)cc1,inhibitor,radiometric,1 µM,78%
Cn1c(=O)n(-c2ccc(C(C)(C)C#N)cc2)c2c3cc(-c4cnc5ccccc5c4)ccc3ncc21,inhibitor,,10 µM,86%
Clc1ccc(Nc2nnc(Cc3ccncc3)c3ccccc23)cc1,,,0.5 µM,95.7%
O=C(Nc1cnn(-c2csc(C(=O)NC3COC3)c2)c1)Nc1c(F)cccc1Cl,inhibitor,,5 µM,96.8%
O=c1c2ccccc2[nH]c(=S)n1CCN1CCC(=C(c2ccc(F)cc2)c2ccc(F)cc2)CC1,inhibitor,,0.5 µM,101%
CC(C)(C)c1nc(-c2cccc(NS(=O)(=O)c3c(F)cccc3F)c2F)c(-c2ccnc(N)n2)s1,inhibitor,radiometric,1 µM,97%
